Source: ChEMBL document CHEMBL1126683, “Synthesis and antitumor activity of isodoxorubicin analogues” (J Med Chem, 1993)
Values after ≈ are worked out from the molar mass of the structure shown.

Key:
[1] = system: HT-29; assay: Growth inhibition of HT 29 cell line by MTT reduction for 3 days of incubation time; assay type: functional, cell-based; settings: Homo sapiens, HT-29, 72 h
Summary of the method: (§1)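 Exponentially growing A549 or HT29 cells were seeded at 5×10^3/mL in RPMI and exposed to graded concentrations for 72 h (37 °C, 5% CO₂), in quadruplicate wells. MTT was added at 65 h, followed by a further 7–24 h incubation. Formazan was dissolved in DMSO and read at 492 nm. Results were expressed as extinction ratio to medium-only control, and IC50 was taken as 50% growth inhibition.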

[2] = system: A549; assay: Growth inhibition of A 549 cell line by MTT reduction for 3 days of incubation time; assay type: functional, cell-based; settings: Homo sapiens, A549, 72 h; summary of the method: as §1
[3] = system: L1210; assay: Growth inhibition of L1210 murine leukemia cells after 1 hr exposure in untreated control culture; assay type: functional, cell-based; settings: Mus musculus, L1210, 1 h
Summary of the method: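 L1210 cells were exposed to graded concentrations for 1 h at 37 °C, washed twice in McCoy 5A, and plated at 5×10^2 cells/plate in an agar upper layer using a modified Hamburger–Salmon method. Plates were kept 5–7 days at 37 °C in 5% CO₂, 20% O₂, 95% humidity. Colonies >60 μm were counted as % of untreated control, and IC50 was read from dose–response curves.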

[4] = system: L1210; assay: Growth inhibition of L1210 murine leukemia cells after 3 day exposure in MTT reduction assay; settings: Mus musculus, L1210, 3 days
[5] = species on record: Homo sapiens; assay: Activity against internally growing human tumor LXF tested in subrenal capsule assay; assay type: functional
Summary of the method: (§2)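 Human tumors were grown intrarenally in a subrenal capsule assay. Tumor area of the treated group was scored against the control group as follows: >50%, between 10% and 50%, or <10% of control.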

[6] = Evaluated for the degree of resistance as the ratio of IC50 L1210 / ADM to IC50 of L1210; assay type: functional
Summary of the method: (§3)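 Colony (stem cell) assay comparing L1210 and L1210/ADM cells under continuous exposure, with the compound mixed into the agar upper layer before plating. Cells were plated at 5×10^2 per plate and incubated 5–7 days at 37 °C. Colonies >60 μm were counted relative to untreated control, and IC50 values were taken from dose–response curves to form the resistance ratios.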

[7] = species on record: Homo sapiens; assay: Activity against internally growing human tumor HT-29 tested in subrenal capsule assay; assay type: functional; summary of the method: as §2
[8] = system: L1210; assay: Percentage ratio of mean survival time of treated animals to untreated controls for L1210 mouse leukemia treated by 3.1 mg / kg dosed intravenously on 1,5,and 9 days; settings: route intravenous
[9] = species on record: Homo sapiens; assay: Activity against internally growing human tumor A-549 tested in subrenal capsule assay; assay type: functional; summary of the method: as §2
[10] = system: L1210; assay: Growth inhibition of L1210/ADM murine leukemia cells after 3 day exposure in MTT assay; settings: Mus musculus, L1210, 3 day
[11] = species on record: Homo sapiens; assay: Activity against internally growing human tumor LXF / ADM tested in subrenal capsule assay; assay type: functional
Summary of the method: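 Tumors were resected at about 1/3 cm, cut into pieces of about 5 mm³, and retransplanted repeatedly until sensitivity was reduced. The subline was then tested in the subrenal capsule assay, with tumor area of the treated group scored as >50%, 10–50%, or <10% of control.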

[12] = Evaluated for the degree of cross resistance as the ratio of degree of resistance of doxorubicin to degree of resistance of the compound; assay type: functional; summary of the method: as §3
[13] = system: HT-29; assay: Growth inhibition of HT 29 cell line by MTT reduction for 7 days of incubation time; settings: Homo sapiens, HT-29, 168 h
[14] = system: A549; assay: cells; settings: Homo sapiens, A549, 168 h

| Structure (SMILES) | IC50 [1] [µg/mL] | IC50 [2] [µg/mL] | IC50 [3] [µg/mL] | IC50 [4] [µg/mL] | T/C [5] [%] | Degree of resistance [6] | T/C [7] [%] | T/C [8] [%] | T/C [9] [%] | IC50 [10] [µg/mL] | T/C [11] [%] | Degree of cross resistance [12] | IC50 [13] [µg/mL] | IC50 [14] [µg/mL] |
| --- | --- | --- | --- | --- | --- | --- | --- | --- | --- | --- | --- | --- | --- | --- |
| CC1O[C@@H](O[C@H]2C[C@](O)(CO)Cc3c(O)c4c(c(O)c32)C(=O)c2ccccc2C4=O)C[C@@H](O)[C@@H]1N1CCOCC1 (stereo partly specified) | 0.13 (≈ 0.234 µM) | 0.054 (≈ 0.0972 µM) | 0.21 (≈ 0.378 µM) | 0.15 (≈ 0.27 µM) | – | – | – | – | – | – | – | – | – | – |
| CC1O[C@@H](O[C@H]2C[C@](O)(CO)Cc3c(O)c4c(c(O)c32)C(=O)c2ccccc2C4=O)C[C@@H](O)[C@@H]1N.Cl (stereo partly specified) | 0.01 | 0.009 | 0.022 | 0.009 | >10 | 11 | >50 | 133 | >50 | 0.1 | >50 | 24 | – | – |
| CC1O[C@@H](O[C@H]2C[C@](O)(CO)Cc3c(O)c4c(c(O)c32)C(=O)c2ccccc2C4=O)C[C@@H](O)[C@@H]1NC(=O)C(F)(F)F (stereo partly specified) | 0.026 (≈ 0.0447 µM) | 0.011 (≈ 0.0189 µM) | 0.0064 (≈ 0.011 µM) | 0.015 (≈ 0.0258 µM) | – | – | – | – | – | – | – | – | – | – |
| CC1O[C@@H](O[C@H]2C[C@](O)(CO)Cc3c(O)c4c(c(O)c32)C(=O)c2ccccc2C4=O)C[C@@H](O)[C@@H]1N=[N+]=[N-] (stereo partly specified) | 0.46 (≈ 0.899 µM) | 0.24 (≈ 0.469 µM) | 0.26 (≈ 0.508 µM) | 0.13 (≈ 0.254 µM) | – | – | – | – | – | – | – | – | – | – |
| COc1cccc2c1C(=O)c1c(O)c3c(c(O)c1C2=O)C[C@@](O)(C(=O)CO)C[C@@H]3O[C@H]1C[C@H](N)[C@H](O)[C@H](C)O1 [DOXORUBICIN] | 0.06 (≈ 0.11 µM) | 0.05 (≈ 0.092 µM) | 0.04 (≈ 0.0736 µM) | – | <10 | 45 | >10 | – | >10 | 0.9 (≈ 1.66 µM) | >10 | 100 | 0.02 (≈ 0.0368 µM) | 0.02 (≈ 0.0368 µM) |
